Data on two compounds can be found in ChEMBL document CHEMBL1800056, “Discovery of 2-(6-{[(6-fluoroquinolin-2-yl)methyl]amino}bicyclo[3.1.0]hex-3-yl)-N-hydroxypyrimidine-5-carboxamide (CHR-3996), a class I selective orally active histone deacetylase inhibitor” (J Med Chem, 2010).

The test system of series [1] is Mus musculus. Put plainly: In-vivo inhibition of HDAC6 in human HCT116 cells xenografted CrTac:NCr-Fox1 nude mouse assessed as alpha-tubulin acetylation at 50 mg/kg, po administered daily for 16 days by Western blot analysis relative to control. The class given is functional, organism-based. Further details: dose 50 mg/kg. Conditions: HCT-116. The method in brief:
(§1)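 Female CrTac:NCr-Fox1(nu) mice, 6-8 weeks old, bearing bilateral sc HCT116 tumors (2 million cells). Daily oral 50 mg/kg in 10% DMSO-saline from day 6 (tumors ~5 mm) to day 16; vehicle controls. Tumor lysates taken 0.5, 1.0 and 4 h after the last dose. Western blot for acetylated histone H3 or α-tubulin, normalized to GAPDH.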
(A xenograft is tissue or cells of one species grown in another, often human tumour cells in immunodeficient mice.)

Series [2] has as its system Mus musculus. Put plainly: Toxicity in human HCT116 cells xenografted CrTac:NCr-Fox1 nude mouse at 50 mg/kg, po administered daily for 16 days. The format is organism-based, HCT-116. Set-up: dose 50 mg/kg, route oral. As to conditions: in vivo, 384 h. In short, it runs like this: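 Female CrTac:NCr-Fox1(nu) athymic mice, 6-8 weeks old, given bilateral sc HCT116 implants (2 million cells). Oral dosing at 50 mg/kg in 10% DMSO-saline, once daily from day 6 (tumors ~5 mm mean diameter) until day 16. Controls received vehicle. Tumor size and body weight recorded three times weekly.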

Series [3] in a line: Ratio of drug level in spleen to plasma of CrTac:NCr-Fox1(nu) athymic mouse at 50 mg/kg, po administered daily for 16 days. The class given is ADME, organism-based. Further details: dose 50 mg/kg, route oral. In short, it runs like this:
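Female CrTac:NCr-Fox1(nu) athymic mice, 6-8 weeks old, inoculated bilaterally sc with 2 million HCT116 colon carcinoma cells. Dosing at 50 mg/kg po daily in 10% DMSO-saline started on day 6 (tumors approx. 5 mm diameter). Controls received vehicle alone. On day 16, plasma, spleen and tumor were collected and frozen for PK assays of drug levels.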

Another series has as its target Histone deacetylase 1 (Homo sapiens, UniProt Q13547). Put plainly: Inhibition of human recombinant HDAC1 using fluor de Lys as substrate by fluorometric analysis.
For series [4], the system named is MOLT-4. Put plainly: Antiproliferative activity against human MOLT4 cells after 72 hrs by WST-1 assay. The format is functional. As to conditions: Homo sapiens, MOLT-4, 72 h. The method in brief: (§2)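 Cells seeded at (1-5) × 10³/well in serum-containing medium for 24 h at 37 °C, 5% CO₂. Inhibitor added at 0.6-10000 nM for 72 h, with WST-1 pulse over the final 4 h. Formazan read at 450 nm (reference 650 nm). Expressed as % inhibition of vehicle response; GI50 is the concentration inhibiting 50% of vehicle response; n = 6 replicates.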

Another series concerns the target Histone deacetylase. Nature of the series: Inhibition of HDAC in human HeLa cells nuclear extract using fluor de Lys as substrate preincubated for 5 mins by fluorometric analysis. The class given is cell-based.
A short description of series [5]: Drug level in tumor of BALB/c mouse at 75 mg/kg, po administered daily for 14 days. The format is ADME, organism-based, Neoplasm. Further details: dose 75 mg/kg, route oral. As to conditions: read-out: Drug uptake. The method in brief: (§3)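 HCT116 xenografts in female nude BALB/c mice, run at EpiStem. Oral daily dosing for 14 days in 5% DMSO-saline at 50 or 75 mg/kg. Tumor volume measured relative to start; drug concentrations in tumor and plasma measured.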

Series [6] deals with Mus musculus. Nature of the series: In-vivo inhibition of HDAC1 in human HCT116 cells xenografted CrTac:NCr-Fox1 nude mouse assessed as histone acetylation at 50 mg/kg, po administered daily for 16 days measured after hrs by Western blot analysis relative to control. Set-up: dose 50 mg/kg. The format is functional, organism-based. Conditions: HCT-116. The method in brief:
as §1

A short description of series [7]: Half life in rat at 10 mg/kg, po. The format is ADME, organism-based. Further details: dose 10 mg/kg, route oral. As to conditions: in vivo. The method in brief: (§4)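 Rat single dose, iv 1 mg/kg or po 10 mg/kg, both in 1% DMSO-HPβC (11.25% w/v). AUC0-t in ng h/mL, clearance in (mL/min)/kg, t1/2 in h, F in %.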
The next series deals with DU-145. Put plainly: Ratio of GI50 for SAHA to compound for human DU145 cells after 72 hrs by WST-1 assay. The class given is functional. In short, it runs like this: (§5)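 Cells seeded at (1-5) × 10³/well in serum-containing medium and grown 24 h at 37 °C, 5% CO₂. They were then exposed for 72 h to HDAC inhibitor (0.6-10000 nM), with SAHA run alongside in the same panel. WST-1 was added for the final 4 h and read at 450 nm (650 nm reference). GI50 taken as 50% inhibition of the vehicle response, n = 6.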
A general note: Formazan colour is commonly taken as a measure of viable cells.

Series [8] deals with HCT-116. Put plainly: Antitumor activity against human HCT116 cells xenografted in BALB/c mouse assessed as suppression of tumor growth at 50 mg/kg, po administered QD for 14 days. The format is functional, organism-based. Further details: dose 50 mg/kg. The method in brief:
as §3

Series [9] is described as follows: Ratio of GI50 for SAHA to compound for human […] cells after 72 hrs by WST-1 assay. The format is functional. The method in brief:
as §5

The subject of the next series is U-937. Nature of the series: Ratio of GI50 for SAHA to compound for human U937 cells after 72 hrs by WST-1 assay. The class given is functional. The method in brief: as §5
Series [10] in a line: Antiproliferative activity against human […] cells after 72 hrs by WST-1 assay. The class given is functional. Conditions: Homo sapiens, MCR5-SV2, 72 h. The method in brief:
as §2

The subject of series [11] is Rattus norvegicus. Nature of the series: Oral bioavailability in rat at 10 mg/kg. The class given is ADME, organism-based. Conditions: in vivo. In short, it runs like this:
as §4

Series [12] can be described thus: Half life in dog at 10 mg/kg, po. The class given is ADME, organism-based, Canis lupus familiaris. Set-up: dose 10 mg/kg, route oral. As to conditions: in vivo. The method in brief: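 Dog single dose: iv 1 mg/kg in 5% DMSO-HPβC (11.25% w/v); po 10 mg/kg in 5% DMSO-saline. AUC0-t in ng h/mL, clearance in (mL/min)/kg, t1/2 in h, F in %.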
The next series concerns A2780. Put plainly: Ratio of GI50 for SAHA to compound for human A2780 cells after 72 hrs by WST-1 assay. The class given is functional. The method in brief:
as §5

For a further series, the system named is HepG2. Nature of the series: Ratio of GI50 for SAHA to compound for human HepG2 cells after 72 hrs by WST-1 assay. The format is functional. In short, it runs like this: as §5
The subject of series [13] is HCT-116. Nature of the series: Ratio of GI50 for SAHA to compound for human HCT116 cells after 72 hrs by WST-1 assay. The class given is functional. In short, it runs like this:
as §5

The test system of a further series is PC-3. Nature of the series: Ratio of GI50 for SAHA to compound for human PC3 cells after 72 hrs by WST-1 assay. The class given is functional. In short, it runs like this:
as §5

In series [14] the test system is COR-L23. Nature of the series: Ratio of GI50 for SAHA to compound for doxorubicin-resistant human COR-L23 cells after 72 hrs by WST-1 assay. The class given is functional. The method in brief:
as §5

A further series has as its system LoVo. Put plainly: Ratio of GI50 for SAHA to compound for human LoVo cells after 72 hrs by WST-1 assay. The class given is functional. In short, it runs like this:
as §5

For a further series, the system named is A549. Put plainly: Ratio of GI50 for SAHA to compound for human A549 cells after 72 hrs by WST-1 assay. The class given is functional. The method in brief: as §5
Series [15] deals with COR-L23. Put plainly: Ratio of GI50 for SAHA to compound for human COR-L23 cells after 72 hrs by WST-1 assay. The class given is functional. The method in brief: as §5
Series [16] is described as follows: Clearance in rat at 1 mg/kg, iv. The class given is ADME, organism-based. Further details: dose 1 mg/kg, route intravenous. Conditions: in vivo. In short, it runs like this: as §4
In series [17] the test system is Rattus norvegicus. Nature of the series: AUC (0 to t) in rat at 1 mg/kg, iv. The format is ADME, organism-based, Plasma. Set-up: dose 1 mg/kg, route intravenous. Conditions: in vivo. In short, it runs like this: as §4
Another series has as its system MIA PaCa-2. Nature of the series: Ratio of GI50 for SAHA to compound for human MIAPaCa2 cells after 72 hrs by WST-1 assay. The format is functional. In short, it runs like this: as §5
The subject of series [18] is Rattus norvegicus. Put plainly: AUC (0 to t) in rat at 10 mg/kg, po. The format is ADME, organism-based, Plasma. Set-up: dose 10 mg/kg, route oral. Conditions: in vivo. The method in brief: as §4
The subject of the next series is HuT78. Nature of the series: Ratio of GI50 for SAHA to compound for human HUT78 cells after 72 hrs by WST-1 assay. The class given is functional. The method in brief: as §5
For series [19], the system named is MOLT-4. Put plainly: Ratio of GI50 for SAHA to compound for human MOLT4 cells after 72 hrs by WST-1 assay. The format is functional. The method in brief: as §5
Series [20] in a line: Aqueous solubility of the compound in PBS at pH 5.5. The class given is physicochemical.

≈ marks a conversion by molar mass, not a printed value. Calls of active or inactive are those of the source. The calls are words filed in the database; no cut-off is given here.

For orientation: Kp means tissue or fluid exposure divided by exposure in the circulation. A word on the IC50: it is the midpoint of a concentration-inhibition curve. The GI50 is the concentration giving 50% growth inhibition. For orientation: half-life means the time in which the quantity being followed falls by half. One may read the clearance as the rate of elimination divided by the concentration. Read a low clearance as inefficient removal. The term Ki denotes a measure of affinity in units of concentration, obtained from inhibition or displacement. Read a low Ki as tighter binding. One may read the solubility as the dissolved amount per volume that the medium holds.

Chain of Histone deacetylase 1 (Q13547 whole entry): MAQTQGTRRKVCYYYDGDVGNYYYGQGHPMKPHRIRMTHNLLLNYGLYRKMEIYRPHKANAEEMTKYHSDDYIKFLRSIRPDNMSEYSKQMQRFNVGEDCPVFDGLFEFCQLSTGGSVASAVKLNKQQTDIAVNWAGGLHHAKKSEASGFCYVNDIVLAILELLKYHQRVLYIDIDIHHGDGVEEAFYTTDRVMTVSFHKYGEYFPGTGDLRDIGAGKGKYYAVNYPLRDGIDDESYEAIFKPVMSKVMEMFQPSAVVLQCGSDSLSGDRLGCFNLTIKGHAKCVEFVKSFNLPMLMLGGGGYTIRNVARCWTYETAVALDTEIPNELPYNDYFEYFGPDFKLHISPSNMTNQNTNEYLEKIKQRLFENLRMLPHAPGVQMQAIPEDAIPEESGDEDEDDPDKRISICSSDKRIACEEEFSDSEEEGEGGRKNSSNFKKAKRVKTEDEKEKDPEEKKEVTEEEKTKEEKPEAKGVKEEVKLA

Regarding `O=C(NO)c1cnc(N2C[C@@H]3[C@H](C2)[C@H]3NCc2ccc(Cl)cc2)nc1`, the inhibition entry with Mus musculus [1] was “inactive”. Moreover, the Activity result with Mus musculus [2] was “Non-toxic”. The Kp at 384 h in series [3] came out at 4. The IC50 on Histone deacetylase 1 came to 6 nM; against Histone deacetylase, 13 nM. Further, the GI50 in the series on MOLT-4 [4] worked out at 71 nM. In addition, the concentration at 336 h in series [5] amounted to 28 ng/mL. Further, in the series on Mus musculus [6], the inhibition result is “Active”.

In the case of `O=C(NO)c1cnc(N2C[C@@H]3[C@H](C2)[C@H]3NCc2ccc3cc(F)ccc3n2)nc1` [NANATINOSTAT], the figures for the half-life in [7] and in series [12] were 5.2 h and 0.9 h, respectively. The RatioGI50 with DU-145 came to 21.9; in series [9] it was 19; in the series on U-937, 8.7; with A2780, 15; in the series with HepG2 it was 20; with HCT-116 [13] it was 10.3. The RatioGI50 in the series on PC-3 was 12.5; in the series with COR-L23 [14] it was 5; in the series with LoVo, 12.1; in the series on A549, 22.8; in the series with COR-L23 [15] it was 10.5; in the series with MIA PaCa-2 it was 12.5. In addition, the figures for the RatioGI50 with HuT78 and in the series with MOLT-4 [19] were 9.5 and 21.6, respectively. Also, the outcome with HCT-116 [8] was Active. The GI50 in series [10] amounted to 110 nM; in the series on MOLT-4 [4] it was 31 nM. In addition, in the series on Rattus norvegicus [11], the F worked out at 27%. Also, the IC50 was found to be 3 nM at Histone deacetylase 1 and 8 nM against Histone deacetylase. In [16], the clearance worked out at 134 mL/min/kg. Besides, the AUCt stood at 124 ng·h/mL in the series on Rattus norvegicus [17] and 102 ng·h/mL in the series on Rattus norvegicus [18]. This compound showed a Ki on Histone deacetylase of 4.8 nM. The same compound had a solubility in [20] of 3 µg/mL (≈ 7.61 µM).
